Source: ChEMBL document CHEMBL2021791, “Synthesis, structure-activity relationships and biological evaluation of caudatin derivatives as novel anti-hepatitis B virus agents” (Bioorg Med Chem, 2012)

Key:
Hepatitis B virus [1] = experiment: Antiviral activity against Hepatitis B virus infected in human HepG2(2.2.15) cells assessed as inhibition of viral DNA replication by RT-PCR analysis; assay type: functional, organism-based
[2] = Cytotoxicity against human HepG2(2.2.15) cells by MTT assay; assay type: cell-based
Procedure, shortened: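 HepG2 2.2.15 cells were exposed to compounds and viability was read by a modified MTT method. CC50 is the concentration giving 50% cytotoxicity. Values are means of at least two experiments.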

Hepatitis B virus [3] = experiment: Selectivity ratio of CC50 for human HepG2(2.2.15) cells to IC50 for Hepatitis B virus infected in human HepG2(2.2.15) cells assessed as suppression of HBeAg secretion; assay type: cell-based; details: read-out: Ratio CC50/IC50
Procedure, shortened: (§1)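 The selectivity index was calculated as CC50/IC50. CC50 is MTT cytotoxicity in HepG2 2.2.15 cells. No index was given where a value could not be obtained.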

Hepatitis B virus [4] = experiment: Antiviral activity against Hepatitis B virus infected in human HepG2(2.2.15) cells assessed as suppression of HBsAg secretion by ELISA; assay type: functional, organism-based
Hepatitis B virus [5] = experiment: Antiviral activity against Hepatitis B virus infected in human HepG2(2.2.15) cells assessed as suppression of HbeAg secretion by ELISA; assay type: functional, organism-based
Hepatitis B virus [6] = experiment: Selectivity ratio of CC50 for human HepG2(2.2.15) cells to IC50 for Hepatitis B virus infected in human HepG2(2.2.15) cells assessed as inhibition of viral replication; assay type: cell-based; details: read-out: Ratio CC50/IC50; procedure, shortened: as §1
Hepatitis B virus [7] = experiment: Selectivity ratio of CC50 for human HepG2(2.2.15) cells to IC50 for Hepatitis B virus infected in human HepG2.2.15 cells assessed as suppression of HBsAg secretion; assay type: cell-based; details: read-out: Ratio CC50/IC50; procedure, shortened: as §1

Row | Compound | IC50 (Hepatitis B virus [1]) | CC50 ([2]; HepG2(2.2.15) cells) | selectivity ratio (Hepatitis B virus [3]) | IC50 (Hepatitis B virus [4]) | IC50 (Hepatitis B virus [5]) | selectivity ratio (Hepatitis B virus [6]) | selectivity ratio (Hepatitis B virus [7]) | CC50 ([2]; hepg2 2.2.15)
1 | CC(=O)[C@]1(O)CC[C@@]2(O)[C@]1(C)[C@H](OC(=O)/C=C(\C)C(C)C)C[C@@H]1[C@@]3(C)CC[C@H](OC(=O)COCC(=O)O)CC3=CC[C@]12O | 164 µM | 274 µM | 2.4 | 524 µM | 115 µM | 1.7 |  | 
2 | CC(=O)[C@]1(O)CC[C@@]2(O)[C@]1(C)[C@H](OC(=O)/C=C(\C)C(C)C)C[C@@H]1[C@@]3(C)CC[C@H](OC(=O)c4cc5ccccc5[nH]4)CC3=CC[C@]12O | 3.63 µM | 36.7 µM | 1.1 | 21.7 µM | 33.7 µM | 10.1 | 1.7 | 
3 | CC(=O)[C@]1(O)CC[C@@]2(O)[C@]1(C)[C@H](OC(=O)/C=C(\C)C(C)C)C[C@@H]1[C@@]3(C)CC[C@H](OC(=O)c4cccnc4)CC3=CC[C@]12OC(=O)c1cccnc1 | 97 µM | 350 µM | 1.7 | 199 µM | 204 µM | 3.6 | 1.8 | 
4 | CC(=O)[C@]1(OC(=O)/C=C/c2ccc3c(c2)OCO3)CC[C@@]2(O)[C@]1(C)[C@H](OC(=O)/C=C(\C)C(C)C)C[C@@H]1[C@@]3(C)CC[C@H](OC(=O)/C=C/c4ccc5c(c4)OCO5)CC3=CC[C@]12O | > 201 µM | > 1020 µM | > 2.5 | 575 µM | 407 µM |  | > 1.8 | 
5 | C[C@H](Cn1cnc2c(N)ncnc21)OCP(=O)(O)O [TENOFOVIR ANHYDROUS] | 0.77 µM | > 1820 µM | > 1.5 | 1450 µM | 1240 µM | > 2360 | > 1.3 | 
6 | CC(=O)N1CCC(C(=O)O[C@H]2CC[C@@]3(C)C(=CC[C@]4(O)[C@@H]3C[C@@H](OC(=O)/C=C(\C)C(C)C)[C@@]3(C)[C@]4(O)CC[C@@]3(O)C(C)=O)C2)CC1 | 54.8 µM | 62.1 µM | > 1 | 93.2 µM | < 62.1 µM | 1.1 |  | 
7 | CC(=O)[C@]1(O)CC[C@@]2(O)[C@]1(C)[C@H](OC(=O)/C=C(\C)C(C)C)C[C@@H]1[C@@]3(C)CC[C@H](OC(=O)C(C#N)=C(C)C)CC3=CC[C@]12O | 30.6 µM | 452 µM | 2 | 136 µM | 221 µM | 14.8 | 3.3 | 
8 | CC(=O)[C@]1(O)CC[C@@]2(O)[C@]1(C)[C@H](OC(=O)/C=C(\C)C(C)C)C[C@@H]1[C@@]3(C)CC[C@H](OC(=O)/C=C/n4ccnc4)CC3=CC[C@]12O | 7.48 µM | > 1460 µM | > 111 | 18.7 µM | 13.2 µM | > 195 | > 78 | 
9 | CCOCC(=O)O[C@H]1CC[C@@]2(C)C(=CC[C@]3(O)[C@@H]2C[C@@H](OC(=O)/C=C(\C)C(C)C)[C@@]2(C)[C@]3(O)CC[C@@]2(O)C(C)=O)C1 | 13.8 µM | 116 µM |  | 68.2 µM | > 153 µM | 8.4 | 1.7 | 
10 | CC(=O)[C@]1(O)CC[C@]23OC(C)(C)O[C@]24CC=C2C[C@@H](O)CC[C@]2(C)[C@H]4C[C@@H](OC(=O)/C=C(\C)C(C)C)[C@@]31C | 218 µM | 512 µM |  | 168 µM | > 1720 µM | 2.3 | 3 | 
11 | CC(=O)[C@]1(O)CC[C@@]2(O)[C@]1(C)[C@H](OC(=O)/C=C(\C)C(C)C)C[C@@H]1[C@@]3(C)CC[C@H](OC(=O)COc4ccccc4)CC3=CC[C@]12O | 41 µM | 319 µM | 3.3 | 76.7 µM | 96.1 µM | 7.8 | 4.2 | 
12 | CC(=O)[C@]1(O)CC[C@@]2(O)[C@]1(C)[C@H](OC(=O)/C=C(\C)C(C)C)C[C@@H]1[C@@]3(C)CC[C@H](OC(=O)c4cnccn4)CC3=CC[C@]12O | 47.9 µM | 61.3 µM | > 1.2 | 95.5 µM | < 50.3 µM | 1.3 |  | 
13 | CC(=O)N1CCC[C@H]1C(=O)O[C@H]1CC[C@@]2(C)C(=CC[C@]3(O)[C@@H]2C[C@@H](OC(=O)/C=C(\C)C(C)C)[C@@]2(C)[C@]3(O)CC[C@@]2(O)C(C)=O)C1 | 65.7 µM | 106 µM |  | 70.7 µM | > 638 µM | 1.6 | 1.5 | 
14 | CC(=O)[C@]1(O)CC[C@@]2(O)[C@]1(C)[C@H](OC(=O)/C=C(\C)C(C)C)C[C@@H]1[C@@]3(C)CC[C@H](O)CC3=CC[C@]12O [CAUDATIN] | 40.6 µM |  | < 1.3 | 143 µM | > 183 µM | 6 | 1.7 | 245 µM
15 | CC(=O)[C@]1(OC(=O)c2cccnc2)CC[C@@]2(O)[C@]1(C)[C@H](OC(=O)/C=C(\C)C(C)C)C[C@@H]1[C@@]3(C)CC[C@H](OC(=O)c4cccnc4)CC3=CC[C@]12O | 24.7 µM | 602 µM | > 2.4 | 90 µM | 135 µM | > 24.4 | > 6.7 | 
